Measured values reported in ChEMBL document CHEMBL4266000, “Discovery of Novel 4-Arylisochromenes as Anticancer Agents Inhibiting Tubulin Polymerization” (ACS Med Chem Lett, 2018).
The source made the active and inactive calls. The calls are words filed in the database; no cut-off is given here.

How the values were obtained:
KB = assay: Antiproliferative activity against human KB cells after 72 hrs by MTT assay; format: functional, cell-based
In short: (§1)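 MTT viability read-out after 72 h continuous exposure to test compounds. Performed in triplicate and reported as IC50, means ± SD, n = 3.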

HCT-8 = assay: Antiproliferative activity against human HCT8 cells after 72 hrs by MTT assay; format: functional, cell-based; details: HCT-8, 72 h; in short: as §1
MDA-MB-231 = assay: Antiproliferative activity against human MDA-MB-231 cells after 72 hrs by MTT assay; format: functional, cell-based; details: MDA-MB-231, 72 h; in short: as §1
K562 [1] = assay: Antiproliferative activity against human K562 cells after 72 hrs by MTT assay; format: functional, cell-based; details: K562, 72 h; in short: as §1
H22 [2] = assay: Antiproliferative activity against […] cells after 72 hrs by MTT assay; format: functional, cell-based; details: Mus musculus, H22, 72 h; in short: as §1
L02 = assay: Cytotoxicity against human LO2 cells after 72 hrs by MTT assay; format: cell-based; details: L02, 72 h; in short: as §1
HepG2 = assay: Antiproliferative activity against human HepG2 cells after 72 hrs by MTT assay; format: functional, cell-based; details: HepG2, 72 h; in short: as §1
[3] = Inhibition of porcine brain tubulin polymerization after 30 mins by spectrophotometric method; parameters: species or system Sus scrofa
Sus scrofa [4] = species on record: Sus scrofa; assay: Inhibition of [3H]colchicine binding to biotinylated porcine tubulin at 1 uM after 2 hrs by scintillation proximity assay
Sus scrofa [5] = species on record: Sus scrofa; assay: Inhibition of [3H]colchicine binding to biotinylated porcine tubulin at 5 uM after 2 hrs by scintillation proximity assay
K562 [6] = assay: Induction of microtubule network disruption in human K562 cells after 24 hrs by DAPI staining based immunofluorescence assay; format: functional, cell-based
In short: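 K562 cells exposed at 5, 10 or 20 nM for 24 h. Microtubule network visualized by immunofluorescence against untreated cells.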

K562 [7] = assay: Cell cycle arrest in human K562 cells assessed as accumulation at G2/M phase at 5 nM after 48 hrs by propidium iodide staining based flow cytometry; format: functional
In short: (§2)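 K562 cells treated at 5, 10 or 20 nM for 48 h. Stained with propidium iodide and DNA content analysed for the fraction in G2/M.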

K562 [8] = assay: Cell cycle arrest in human K562 cells assessed as accumulation at G2/M phase at 10 nM after 48 hrs by propidium iodide staining based flow cytometry; format: functional; in short: as §2
K562 [9] = assay: Cell cycle arrest in human K562 cells assessed as accumulation at G2/M phase at 20 nM after 48 hrs by propidium iodide staining based flow cytometry; format: functional; in short: as §2
K562 [10] = assay: Induction of apoptosis in human K562 cells assessed as early apoptotic cells at 5 nM after 48 hrs by Annexin V-APC/7-AAD staining based flow cytometry (reference value: 5.7%); format: functional
K562 [11] = assay: Induction of apoptosis in human K562 cells assessed as late apoptotic cells at 5 nM after 48 hrs by Annexin V-APC/7-AAD staining based flow cytometry (reference value: 5.7%); format: functional
K562 [12] = assay: Induction of apoptosis in human K562 cells assessed as early apoptotic cells at 10 nM after 48 hrs by Annexin V-APC/7-AAD staining based flow cytometry (reference value: 5.7%); format: functional
K562 [13] = assay: Induction of apoptosis in human K562 cells assessed as late apoptotic cells at 10 nM after 48 hrs by Annexin V-APC/7-AAD staining based flow cytometry (reference value: 5.7%); format: functional
K562 [14] = assay: Induction of apoptosis in human K562 cells assessed as early apoptotic cells at 20 nM after 48 hrs by Annexin V-APC/7-AAD staining based flow cytometry (reference value: 5.7%); format: functional
K562 [15] = assay: Induction of apoptosis in human K562 cells assessed as late apoptotic cells at 20 nM after 48 hrs by Annexin V-APC/7-AAD staining based flow cytometry (reference value: 5.7%); format: functional
K562 [16] = assay: Induction of apoptosis in human K562 cells after 48 hrs by Annexin V-APC/7-AAD staining based flow cytometry; format: functional, cell-based
K562 [17] = assay: Induction of mitochondrial membrane depolarization in human K562 cells at 5 nM after 48 hrs by JC-1 probe based flow cytometry (reference value: 0.6%); format: functional
In short: (§3)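 K562 cells treated at 0, 5, 10 or 20 nM for 48 h. Mitochondrial membrane potential measured with JC-1 probe and the percentage of cells with collapsed potential recorded.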

K562 [18] = assay: Induction of mitochondrial membrane depolarization in human K562 cells at 10 nM after 48 hrs by JC-1 probe based flow cytometry (reference value: 0.6%); format: functional; in short: as §3
K562 [19] = assay: Induction of mitochondrial membrane depolarization in human K562 cells at 20 nM after 48 hrs by JC-1 probe based flow cytometry (reference value: 0.6%); format: functional; in short: as §3
HUVEC [20] = assay: Antimigratory activity in HUVEC after 24 hrs by wound healing based phase contrast microscopy; format: functional, cell-based; details: Homo sapiens
In short: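 Confluent HUVEC monolayer scraped to make a wound. Cells exposed to test agent and migration into the scraped area followed over 24 h.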

HUVEC [21] = assay: Antivascular activity against HUVEC assessed as reduction in capillary like tube formation up to 20 nM after 6 hrs by inverted microscopic based matrigel method; format: functional, cell-based; details: Homo sapiens
In short: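 HUVECs seeded on matrigel to form capillary-like tubules, then exposed to 0, 5, 10 or 20 nM for 6 h. Disruption of tube networks scored.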

H22 [22] = assay: Antitumor activity against […] cells xenografted in ICR mouse assessed as reduction in tumor weight at 15 mg/kg, iv qd for 21 consecutive days; format: functional; parameters: scale not given: the % may be the effect or the level left
In short: (§4)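 H22 cells inoculated subcutaneously into the right flank of mice. Dosing i.v. at 15 or 30 mg/kg per day, or paclitaxel 8 mg/kg every 2 days, for 21 days. Tumor size and body weight recorded every 2 days. Tumor weight compared with vehicle at day 21.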

H22 [23] = assay: Antitumor activity against […] cells xenografted in ICR mouse assessed as reduction in tumor weight at 30 mg/kg, iv qd for 21 consecutive days; format: functional; parameters: scale not given: the % may be the effect or the level left; in short: as §4
Mus musculus [24] = assay: Toxicity in ICR mouse xenografted with […] cells assessed as decrease in body weight up to 30 mg/kg, iv qd for 21 consecutive days measured every 2 days; format: organism-based; details: in vivo, 48 h; in short: as §4
H22 [25] = assay: Antitumor activity against […] cells xenografted in ICR mouse assessed as reduction in tumor weight at 8 mg/kg, iv per 2 days for 21 consecutive days; format: functional; parameters: scale not given: the % may be the effect or the level left; in short: as §4
Mus musculus [26] = assay: Toxicity in ICR mouse xenografted with […] cells assessed as decrease in body weight at 8 mg/kg, iv per 2 days for 21 consecutive days measured every 2 days; format: organism-based; details: in vivo, 48 h; in short: as §4

COc1ccc2c(c1O)COC(C)C2=O (centres undefined)
IC50 (KB): 25100 nM
IC50 (HCT-8): 35200 nM
IC50 (MDA-MB-231): 30200 nM
IC50 (K562 [1]): 20500 nM
IC50 (H22 [2]): 18200 nM
IC50 (L02): 22200 nM
IC50 (HepG2): 23700 nM
IC50 [3]: 10600 nM

COc1ccc2c(c1O)COC=C2c1cc(OC)c(OC)c(OC)c1
IC50 (KB): 16 nM
IC50 (HCT-8): 25 nM
IC50 (MDA-MB-231): 28 nM
IC50 (K562 [1]): 19 nM
IC50 (H22 [2]): 10 nM
IC50 (L02): 138 nM
IC50 (HepG2): 26 nM
IC50 [3]: 4200 nM

COc1ccc2c(c1O)COC[C@@H]2c1cc(OC)c(OC)c(OC)c1
IC50 (KB): 12 nM
IC50 (HCT-8): 12 nM
IC50 (MDA-MB-231): 11 nM
IC50 (K562 [1]): 8 nM
IC50 (H22 [2]): 8 nM
IC50 (L02): 58 nM
IC50 [3]: 2500 nM
inhibition (Sus scrofa [4]): 79.4%
inhibition (Sus scrofa [5]): 92.6%

COc1cc2c(cc1O)C(c1cc(OC)c(OC)c(OC)c1)=COC2
IC50 (HepG2): > 10000 nM

COc1cc2c(cc1O)C(c1cc(OC)c(OC)c(OC)c1)COC2 (centres undefined)
IC50 (HepG2): > 10000 nM

COc1ccc2c(c1O)COC[C@H]2c1cc(OC)c(OC)c(OC)c1
IC50 (KB): 870 nM
IC50 (HCT-8): 940 nM
IC50 (MDA-MB-231): 900 nM
IC50 (K562 [1]): 460 nM
IC50 (H22 [2]): 800 nM
IC50 (L02): 900 nM
IC50 [3]: 4300 nM

COc1ccc2c(c1O)COCC2c1cc(OC)c(OC)c(OC)c1 (racemic)
IC50 (KB): 25 nM
IC50 (HCT-8): 30 nM
IC50 (MDA-MB-231): 22 nM
IC50 (K562 [1]): 10 nM
IC50 (H22 [2]): 11 nM
IC50 (L02): 95 nM
IC50 (HepG2): 15 nM
IC50 [3]: 3100 nM
inhibition (Sus scrofa [4]): 76.4%
inhibition (Sus scrofa [5]): 89.6%
Activity (K562 [6]): Dose-dependent effect
Activity (K562 [7]): 17.5%
Activity (K562 [8]): 19.5%
Activity (K562 [9]): 22.4%
Activity (K562 [10]): 13.7%
Activity (K562 [11]): 13.7%
Activity (K562 [12]): 29%
Activity (K562 [13]): 29%
Activity (K562 [14]): 54.1%
Activity (K562 [15]): 54.1%
Activity (K562 [16]): Dose-dependent effect
Activity (K562 [17]): 12.7%
Activity (K562 [18]): 26.7%
Activity (K562 [19]): 55.1%
Activity (HUVEC [20]): Dose-dependent effect
Activity (HUVEC [21]): Active
Activity (H22 [22]): 46.5%
Activity (H22 [23]): 62.3%
Activity (Mus musculus [24]): Non-Toxic

COc1ccc(/C=C\c2cc(OC)c(OC)c(OC)c2)cc1O [COMBRETASTATIN A4]
IC50 (KB): 12 nM
IC50 (HCT-8): 15 nM
IC50 (MDA-MB-231): 15 nM
IC50 (K562 [1]): 15 nM
IC50 (H22 [2]): 8 nM
IC50 (L02): 95 nM
IC50 [3]: 2500 nM
Activity (H22 [22]): 44.8%
Activity (H22 [23]): 55.3%

CC(=O)O[C@H]1C(=O)[C@@]2(C)[C@H]([C@H](OC(=O)c3ccccc3)[C@]3(O)C[C@H](OC(=O)[C@H](O)[C@@H](NC(=O)c4ccccc4)c4ccccc4)C(C)=C1C3(C)C)[C@]1(OC(C)=O)CO[C@@H]1C[C@@H]2O [PACLITAXEL]
Activity (H22 [25]): 72.1%
Activity (Mus musculus [26]): Toxic
